This note sets out measurements from ChEMBL document CHEMBL1132346, “New type of febrifugine analogues, bearing a quinolizidine moiety, show potent antimalarial activity against Plasmodium malaria parasite” (J Med Chem, 1999).

“And” between values parts separate entries of the source, which are not always exact repeats. Identical values can stand only once.

One experiment relates to FM3A. The experiment in a line: Compound was tested for cytotoxicity against FM3A mouse mammary cells. Format: functional, cell-based.
In experiment [1] the test system is Mus musculus. The experiment is described as follows: Compound was tested for antimalarial activity against mice (Mus musculus) malaria parasite Plasmodium berghei in vivo and the samples were administarted intraperitoneally. The class given is functional. Conditions: for ED50: ip.
Experiment [2] deals with Plasmodium falciparum. The experiment is described as follows: In vitro antimalarial activity against chloroquine-sensitive Plasmodium falciparum FCR3. Format: functional, organism-based.
Experiment [3] relates to Plasmodium falciparum. The experiment is described as follows: In vitro antimalarial activity against chloroquine-resistant Plasmodium falciparum K1. The class given is functional, organism-based.
A short description of experiment [4]: Selectivity is the ratio of antimalarial activity and cytotoxicity. The class given is functional. The method, boiled down:
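Ratio of antimalarial activity to cytotoxicity, with cytotoxicity measured against FM3A mouse mammary cells.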

The next experiment relates to Plasmodium berghei. The experiment is described as follows: In vivo antimalarial activity against Plasmodium berghei infected mice (Mus musculus) by intraperitoneal dose. Format: functional.
Experiment [5] has as its system Mus musculus. The experiment in a line: Compound was tested for antimalarial activity against mice (Mus musculus) malaria parasite Plasmodium berghei in vivo mice (Mus musculus) and the samples were administarted intraperitoneally. The class given is functional.

On to `CC1(C)[C@@H](n2cnc3ccccc3c2=O)C(=O)C[C@@H]2[C@@H](O)CCCN21`, for which the half-maximal effective concentration (EC50) was 380 nM in the experiment on FM3A, 1.6 nM in the experiment on Plasmodium falciparum [2] and 3 nM in the experiment on Plasmodium falciparum [3]. Moreover, the ED90 in the experiment with Mus musculus [1] was found to be 19.4 µM/kg. The compound also came in with an ED50 with Mus musculus [1] of 7.3 µmol/kg. In experiment [4], the Selectivity is 238 and 127.

On to `C[C@@H]1CC[C@H]2[C@@H](C)C(=O)O[C@@H]3O[C@@]4(C)CC[C@@H]1[C@]32OO4` [ARTEMISININ], for which the ED90 with Plasmodium berghei came out at 46 µM/kg. Besides, it took a dose of 17.7 µmol/kg to reach the 50% effect level with Plasmodium berghei (ip) (ED50).

With `CC1(C)[C@H](n2cnc3ccccc3c2=O)C(=O)C[C@H]2[C@@H](O)CCCN21`, the EC50 in the experiment on FM3A worked out at 2400 nM; in the experiment on Plasmodium falciparum [2] it was 2.8 nM; in the experiment with Plasmodium falciparum [3] it was 4.2 nM. In the experiment with Mus musculus [1], this compound returned a 50% effective dose (ED50) of 76 µmol/kg. For the same compound, the Selectivity in experiment [4] is 857 and 571.

As for `O=c1c2ccccc2ncn1CC1(O)C[C@@H]2NCCC[C@@H]2O1` (some centres undefined) [ISOFEBRIFUGINE], the EC50 stood at 180 nM in the experiment with FM3A, 3.4 nM with Plasmodium falciparum [2] and 1.8 nM in the experiment with Plasmodium falciparum [3]. In addition, in the experiment with Mus musculus [5], the ED90 stood at 5 µM/kg. The Selectivity in experiment [4] was 53 and 100.

As for `CCN(CC)CCCC(C)Nc1ccnc2cc(Cl)ccc12` (centres undefined) [CHLOROQUINE], the results for the EC50 in the experiment on FM3A, with Plasmodium falciparum [2] and in the experiment on Plasmodium falciparum [3] were 32000 nM, 18 nM and 130 nM, respectively. Besides, the ED90 with Mus musculus [1] was found to be 9.4 µM/kg. Further, the ED50 with Mus musculus [1] was determined as 4.7 µmol/kg.

As to `O=C(C[C@@H]1NCCC[C@H]1O)Cn1cnc2ccccc2c1=O` (single isomer, unassigned) [FEBRIFUGINE], the EC50 with FM3A stood at 170 nM; in the experiment on Plasmodium falciparum [2] it was 0.7 nM; in the experiment on Plasmodium falciparum [3] it was 1.2 nM. In the experiment with Mus musculus [1], this compound had an ED90 of 5 µM/kg. In the experiment with Mus musculus [1], this compound returned an ED50 of 1 µmol/kg. In addition, the Selectivity in experiment [4] is 243 and 142.

What is called EC50 is the midpoint of the concentration-response curve. A lower EC50 goes with an effect from little substance. One may read the ED50 as the dose that gives a 50% effect, or the effect in half of the subjects. A low value points to greater potency.
